pIC50: −log10 of the molar value. Calls of active or inactive are those of the source. No cut-off for these calls is given here.
Tests used:
A-375 = test: Antiproliferative activity against human A375 cells after 48 hrs by MTT assay; format: functional, cell-based; details: A-375, 48 h
Summary of the method: (§1)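 Adherent lines seeded at 6×10^3 cells/well and allowed 12 h attachment. Media: NCI-H520 and HeLa RPMI-1640; HepG2, MCF-7, CNE-2, A375, A172 and U118-MG DMEM; U251 MEM-EBSS; all with 10% FBS, 37 °C, 5% CO2. Dosed 48 h at final 50, 25, 10, 1 and 0.1 μM. MTT 4 h, formazan dissolved in DMSO, A490. IC50 from the dose series.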

K562 [1] = test: Induction of apoptosis in human K562 cells assessed as late apoptotic cells at 0.25 uM after 48 hrs by annexin V/PI staining based flow cytometry (reference value: 0.26 %); format: functional
K562 [2] = test: Induction of apoptosis in human K562 cells assessed as cleavage of caspase-9 at 1 uM after 36 hrs by Western blot analysis; format: functional, cell-based
Summary of the method: (§2)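 K562 cells in 6 cm dishes treated 36 h at various concentrations. Cells lysed on ice for 0.5 h and spun at 20,000 g. Protein measured by BCA. Lysates run on 12% SDS-PAGE and transferred to PVDF. Membranes blocked in 5% milk and probed overnight at 4 °C with primary antibody against cleaved caspase-9, -7, -3, cleaved PARP or Bcl-XL.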

K562 [3] = test: Induction of apoptosis in human K562 cells assessed as reduction in Bcl-XL protein expression at 1 uM after 36 hrs by Western blot analysis; format: functional, cell-based; summary of the method: as §2
Bos taurus = species: Bos taurus; test: Displacement of ethidium bromide from calf thymus DNA assessed as quenching constant up to 30 uM after 5 mins by competitive binding fluorescence method
Summary of the method: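 EB final 10 μM with ct DNA 40 μM in Tris-HCl/50 mM NaCl, pH 7.2. Compound added at final 0, 5, 10, 20 and 30 μM. Incubated 5 min, excitation 366 nm, emission near 600 nm. Quenching constant from the Stern–Volmer fit F0/F = 1 + K[Q].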

[4] = Antiproliferative activity against human A172 cells after 48 hrs by MTT assay; format: functional, cell-based; details: A 172, 48 h; summary of the method: as §1
K562 [5] = test: Induction of apoptosis in human K562 cells assessed as early apoptotic cells at 0.25 uM after 48 hrs by annexin V/PI staining based flow cytometry (reference value: 3.89 %); format: functional
Calf thymus DNA = test: Binding affinity to calf thymus DNA at 10 uM after 5 mins by fluorescence emmission spectroscopic method; format: nucleic-acid assay; details: Bos taurus
Summary of the method: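 Compound at final 10 μM in 5 mM Tris-HCl, 50 mM NaCl, pH 7.2. ct DNA added to final 0–100 μM. Incubated 5 min. Emission recorded with excitation 425 nm. F/F0 plotted against [DNA]/[compound].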

K562 [6] = test: Induction of apoptosis in human K562 cells assessed as early apoptotic cells at 0.5 uM after 48 hrs by annexin V/PI staining based flow cytometry (reference value: 3.89 %); format: functional
K562 [7] = test: Antiproliferative activity against human K562 cells after 48 hrs by MTT assay; format: functional, cell-based; details: K562, 48 h
Summary of the method: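 K562 suspension cells in RPMI-1640 with 10% FBS, 37 °C, 5% CO2. Seeded at 1.5×10^4 cells/well, exposed 48 h to final 50, 25, 10, 1 and 0.1 μM. MTT (5 mg/mL) added for 4 h at 37 °C. IC50 from the dose series.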

K562 [8] = test: Induction of apoptosis in human K562 cells assessed as late apoptotic cells at 2.5 uM after 48 hrs by annexin V/PI staining based flow cytometry (reference value: 0.26 %); format: functional

Cc1cccc2c(=O)c3c(NCc4ccncc4)ccc(C(=O)NCCN(C)C)c3[nH]c12
pIC50 (A-375): 6.80
Activity (K562 [1]): 1.08%
Activity (K562 [2]): Active
Activity (K562 [3]): Active
Kq (Bos taurus): 1 ×10⁴ /M
pIC50 [4]: 5.66
Activity (K562 [5]): 15.64%
Activity (Calf thymus DNA): Active
Activity (K562 [6]): 23.13%
pIC50 (K562 [7]): 6.34
Activity (K562 [8]): 20.24%

From ChEMBL document CHEMBL3407337, “Molecular design, synthesis and biological research of novel pyridyl acridones as potent DNA-binding and apoptosis-inducing agents” (Eur J Med Chem, 2015)
